# Results reported in ChEMBL document CHEMBL1914312, “(8R)-3β,8-dihydroxypolypoda-13E,17E,21-triene induces cell cycle arrest and apoptosis in treatment-resistant prostate cancer cells” (J Nat Prod, 2011).
# The source made the active and inactive calls. No cut-off for these calls is given here.
# Assays:
# PC-3 [1] = assay: Cytotoxicity against human PC3 cells at 4 uM after 72 hrs by XTT assay; type: functional, cell-based; settings: PC-3, 72 h
# PC-3 [2] = assay: Antitumor activity against human PC3 cells xenografted in chicken chorioallantoic membrane assessed as inhibition of cell proliferation treated topically QD for 4 days by immunohistochemical analysis; type: functional, cell-based
# Summary of the method: (§1)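 0.7× 10^6 log-phase PC-3 cells in 20 μL medium/matrigel (1:1) grafted onto chicken CAM; from day 1, topical 20 μL compound or solvent once daily for 4 days. Xenografts fixed, paraffin-embedded, immunostained for Ki-67 with hematoxylin counterstain; staining quantified by image analysis; n = 3–6.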
# PC-3 [3] = assay: Induction of cell cycle arrest in human PC3 cells assessed as decrease in cyclin E expression at 3 to 10 uM after 48 hrs by Western blot analysis; type: functional, cell-based
# Summary of the method: (§2)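 PC-3 whole-cell lysates at equal protein separated by SDS-PAGE and immunoblotted for cyclin D1 (24 h treatment) or cyclin E and p21Waf1/Cip1 (48 h treatment); actin as loading control; three independent repeats.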
# [4] = Cytotoxicity against human RWPE1 cells at 1 to 30 uM after 48 hrs by XTT assay; type: cell-based; settings: rwpe-1, 48 h
# Summary of the method: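 Normal prostate epithelial RWPE-1 cells (HPV18-immortalized) grown in keratinocyte serum-free medium, 3–5 × 10^3 cells/well, treated 48 h; viability by XTT reduction (final 125 μM XTT, 25 μM phenazine methosulfate, 4 h), A450. Means ± SEM of 3–5 experiments in triplicate.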
# PC-3 [5] = assay: Induction of cell cycle arrest in human PC3 cells assessed as change in p21WAF1/Cip1 level at 3 to 10 uM after 48 hrs by Western blot analysis; type: functional, cell-based; summary of the method: as §2
# PC-3 [6] = assay: Cytotoxicity against human PC3 cells assessed as cell death at 3 to 30 uM after 48 hrs by LDH-release assay in presence of 10 uM of pan-caspase inhibitor z-VAD-fmk
# PC-3 [7] = assay: Induction of cell cycle arrest in human PC3 assessed as accumulation of cells at G0/G1-phase at 10 uM after 24 hrs by propidium iodide staining-based FACS analysis (reference value: 58.7 +/- 1.4%); type: functional
# PC-3 [8] = assay: Antitumor activity against human PC3 cells xenografted in chicken chorioallantoic membrane assessed as inhibition of tumor angiogenesis treated topically QD for 4 days using desmin staining by immunohistochemical analysis; type: functional, cell-based
# Summary of the method: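 PC-3 cells (0.7× 10^6 in 20 μL medium/matrigel 1:1) grafted onto chicken CAM, dosed topically with 20 μL compound or solvent once daily for 4 days from day 1. Paraffin sections immunostained for desmin as angiogenesis marker, hematoxylin counterstain; staining quantified by image analysis; n = 3–6.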
# PC-3 [9] = assay: Induction of cell cycle arrest in human PC3 assessed as accumulation of cells at G0/G1-phase at 10 uM after 48 hrs by propidium iodide staining-based FACS analysis (reference value: 58.8 +/- 2.2%); type: functional
# PC-3 [10] = assay: Induction of cell cycle arrest in human PC3 assessed as accumulation of cells at G2/M-phase at 10 uM after 48 hrs by propidium iodide staining-based FACS analysis (reference value: 17.3 +/- 1.2%); type: functional
# PC-3 [11] = assay: Induction of apoptosis in human PC3 cells assessed as DNA fragmentation at 10 uM after 72 hrs by SDS-PAGE analysis; type: functional, cell-based; settings: in the assay text read “agarose gel electrophoresis” for “SDS-PAGE analysis”
# Summary of the method: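 PC-3 cells cultured with compound or solvent for 72 h; floating cells lysed in buffer of 100 mM Tris-HCl pH 8.0, 2 mM EDTA, 0.8% SDS, RNase A and proteinase K; DNA ladder resolved on 1.5% agarose gel.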
# PC-3 [12] = assay: Induction of cell cycle arrest in human PC3 assessed as accumulation of cells at S-phase at 10 uM after 24 hrs by propidium iodide staining-based FACS analysis (reference value: 22.4 +/- 1.3%); type: functional
# PC-3 [13] = assay: Induction of apoptosis in human PC3 cells assessed as increase in phosphatidylserine expression on outer cell membrane leaflet after 48 to 72 hrs by annexin V-FITC and propidium iodine staining-based by flow cytometric analysis; type: functional
# Summary of the method: (§3)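 PC-3 cells exposed 48 and 72 h, adherent cells detached with citric saline, stained with FITC-annexin V and propidium iodide, analysed by flow cytometry for annexin V+ cells. Means ± SEM of three experiments, Newman-Keuls test.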
# PC-3 [14] = assay: Induction of cell cycle arrest in human PC3 assessed as accumulation of cells at S-phase at 10 uM after 48 hrs by propidium iodide staining-based FACS analysis (reference value: 23.9 +/- 1.1%); type: functional
# PC-3 [15] = assay: Cytotoxicity against human PC3 cells after at 30 uM after 48 to 72 hrs by XTT assay; type: functional, cell-based
# PC-3 [16] = assay: Cytotoxicity against human PC3 cells at 10 '-5 to 10 uM after 72 hrs by XTT assay; type: functional, cell-based
# PC-3 [17] = assay: Induction of cell cycle arrest in human PC3 cells assessed as decrease in cyclin D1 expression at 3 to 10 uM after 24 hrs by Western blot analysis; type: functional, cell-based; summary of the method: as §2
# PC-3 [18] = assay: Cytotoxicity against human PC3 cells at 30 uM after 48 hrs by XTT assay; type: functional, cell-based; settings: PC-3, 48 h
# PC-3 [19] = assay: Antitumor activity against human PC3 cells xenografted in chicken chorioallantoic membrane assessed as decrease in tumor size treated topically QD for 4 days by immunohistochemical analysis; type: functional, cell-based; summary of the method: as §1
# PC-3 [20] = assay: Antiproliferative activity against human PC3 cells assessed as reduction in colony formation after 21 days using crystal violet staining by anchorage-independent soft agar assay; type: functional, cell-based
# Summary of the method: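 PC-3 cells (Ham's F12-K, 10% FCS) seeded at 1000 cells/cm2 in 0.35% agar with 10 μM compound or solvent; colonies grown 21 days, fixed and stained with crystal violet.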
# PC-3 [21] = assay: Induction of apoptosis in human PC3 cells assessed as increase in phosphatidylserine expression on outer cell membrane leaflet at 3 to 30 uM by annexin V-FITC and propidium iodine staining-based by flow cytometric analysis; type: functional; settings: TDE = time-dependent effect; summary of the method: as §3
# PC-3 [22] = assay: Induction of cell cycle arrest in human PC3 assessed as accumulation of cells at G2/M-phase at 10 uM after 24 hrs by propidium iodide staining-based FACS analysis (reference value: 18.9 +/- 0.3%); type: functional
# PC-3 [23] = assay: Induction of apoptosis in human PC3 cells assessed as increase in phosphatidylserine expression on outer cell membrane leaflet at 10 uM by annexin V-FITC and propidium iodine staining-based by flow cytometric analysis; type: functional; settings: TDE = time-dependent effect; summary of the method: as §3
# PC-3 [24] = assay: Cytotoxicity against human PC3 cells after at 10 uM after 72 hrs by XTT assay; type: functional, cell-based
# PC-3 [25] = assay: Induction of cell cycle arrest in human PC3 assessed as accumulation of cells at G2/M-phase at 10 nM after 48 hrs by propidium iodide staining-based FACS analysis; type: functional
# Summary of the method: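 Positive-control treatment of PC-3 cells, then trypsinization, 70% ethanol fixation, propidium iodide DNA staining with 40 μg/mL RNase A, flow cytometric DNA content and modelled phase distribution.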
smiles,measurement,setting,value
CC(C)=CCC/C(C)=C/CC/C(C)=C/CC[C@@H]1[C@@]2(C)CC[C@H](O)C(C)(C)[C@@H]2CC[C@@]1(C)O,IC50,PC-3 [1],4 µM
same,Activity,PC-3 [2],Dose-dependent effect
same,Activity,PC-3 [3],Active
same,Activity,[4],Non-toxic
same,Activity,PC-3 [5],inactive
same,Activity,PC-3 [6],inactive
same,Activity,PC-3 [7],75.4%
same,Activity,PC-3 [8],Dose-dependent effect
same,Activity,PC-3 [9],74.2%
same,Activity,PC-3 [10],17.3%
same,Activity,PC-3 [11],Active
same,Activity,PC-3 [12],5.6%
same,Activity,PC-3 [13],Dose-dependent effect
same,Activity,PC-3 [14],9.3%
same,Activity,PC-3 [15],Active
same,Activity,PC-3 [16],Active
same,Activity,PC-3 [17],Active
same,IC50,PC-3 [18],30 µM
same,Activity,PC-3 [19],Dose-dependent effect
same,Activity,PC-3 [20],Dose-dependent effect
same,Activity,PC-3 [21],tde
same,Activity,PC-3 [22],18.9%
CC(=O)O[C@@]12CO[C@@H]1C[C@H](O)[C@@]1(C)C(=O)[C@H](O)C3=C(C)[C@@H](OC(=O)[C@H](O)[C@@H](NC(=O)OC(C)(C)C)c4ccccc4)C[C@@](O)([C@@H](OC(=O)c4ccccc4)[C@H]21)C3(C)C,Activity,PC-3 [23],tde
same,Activity,PC-3 [16],Active
same,Activity,PC-3 [24],inactive
same,Activity,PC-3 [25],Active
